Where two headings read alike, the source gives them in different places.
Tests used:
sigma-1 receptor [1] = target: T1, sigma-1 receptor (Rattus norvegicus, UniProt Q9R0C9); test: Protection of [125I]-IACoc photolabeling in rat liver membranes; assay type: binding; details: for protection against sigma-1 receptor [125I]-IACoc photolabeling (in words): even at these high concentrations (50 and 100 μM); for protection of [125I]-IACoc photolabeling of the 26-kD sigma-1 receptor: 1 nM [125I]-IACoc
sigma-2 receptor [2] = target: T2, sigma-2 receptor (Rattus norvegicus, UniProt Q5U3Y7); test: Protection of [125I]IAF photolabeling of sigma-2 receptor in rat liver membranes; assay type: binding; details: for protection of [125I]IAF sigma-2 receptor photolabeling: 1 nM [125I]IAF
T2 sequence (Q5U3Y7 1-176): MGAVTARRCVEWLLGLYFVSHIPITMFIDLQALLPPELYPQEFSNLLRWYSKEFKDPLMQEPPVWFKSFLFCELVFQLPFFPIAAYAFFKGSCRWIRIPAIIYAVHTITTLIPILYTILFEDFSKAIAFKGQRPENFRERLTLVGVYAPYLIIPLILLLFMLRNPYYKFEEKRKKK

sigma-1 receptor [3] = target: T3, sigma-1 receptor (Homo sapiens, UniProt Q99720); test: Competition binding against
sigma-2 receptor [4] = target: T4, sigma-2 receptor (Homo sapiens, UniProt Q5BJF2); test: Sigma-2 receptor binding
sigma-1 receptor [5] = target: T1, sigma-1 receptor; test: Protection of [125I]IAF photolabeling of sigma-1 receptor in rat liver membranes; assay type: binding; details: for protection of [125I]IAF photolabeling of the sigma-1 receptor: 1 nM [125I]IAF
KO myocytes = test: Patch-clamp INa in sigma-1 receptor KO neonatal cardiac myocytes; assay type: cell-based, mouse; details: 100 μM, n = 7
How it was run: (§1)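 Neonatal cardiac myocytes came from wild-type and sigma-1 receptor knock-out mice. INa was evoked by steps from −80 to −10 mV and recorded in the absence of, during and after washout of 100 μM test compound.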

WT mice = test: Open-field assay, WT mice; assay type: in vivo, mouse
[6] = tested on: WT neonatal cardiac myocytes; test: Patch-clamp INa in WT neonatal cardiac myocytes; assay type: cell-based; details: Mus musculus, read-out: inhibition of INa
How it was run: as §1

[7] = tested on: human cardiac Na+ channel hNav1.5; test: Patch-clamp INa in COS-7 cells transiently transfected with hNav1.5; assay type: cell-based; details: 100 μM, n = 3
How it was run: (§2)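 Whole-cell INa was recorded in hNav1.5-expressing cells (HEK293; COS-7 transiently transfected). Currents were evoked by steps from −80 to −10 mV before, during and after washout of 100 μM test compound. Inhibition was derived from peak INa, reported as mean ± SEM of n = 3 cells.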

[8] = tested on: human cardiac Na+ channel hNav1.5; test: Patch-clamp INa in HEK293 cells stably expressing hNav1.5; assay type: cell-based; details: 100 μM, steps from −80 to −10 mV, n = 3
How it was run: as §2

sigma-1 receptor [9] = target: T3, sigma-1 receptor; details: read-out: sigma-1 Kd; cited from earlier work
sigma-2 receptor [10] = target: T4, sigma-2 receptor; details: read-out: sigma-2 Kd; cited from earlier work
sigma-1 receptor KO mice = test: Open-field assay, sigma-1 receptor KO mice; assay type: in vivo, mouse; details: 3 mg/kg, ip, n = 6

T1 sequence (Q9R0C9 whole entry): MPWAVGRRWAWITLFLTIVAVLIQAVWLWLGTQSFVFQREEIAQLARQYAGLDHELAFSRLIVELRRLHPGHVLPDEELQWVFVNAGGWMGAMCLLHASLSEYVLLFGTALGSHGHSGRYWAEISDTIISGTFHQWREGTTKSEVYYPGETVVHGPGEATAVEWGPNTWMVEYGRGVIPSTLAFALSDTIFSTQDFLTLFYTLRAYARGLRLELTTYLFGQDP
T4 sequence (Q5BJF2 whole entry, species assumed): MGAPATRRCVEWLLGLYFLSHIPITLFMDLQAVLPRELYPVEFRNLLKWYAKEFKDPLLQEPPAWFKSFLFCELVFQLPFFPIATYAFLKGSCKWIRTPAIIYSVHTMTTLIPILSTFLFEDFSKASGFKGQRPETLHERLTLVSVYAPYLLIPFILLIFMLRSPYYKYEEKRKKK
T3 sequence (Q99720 whole entry, species assumed): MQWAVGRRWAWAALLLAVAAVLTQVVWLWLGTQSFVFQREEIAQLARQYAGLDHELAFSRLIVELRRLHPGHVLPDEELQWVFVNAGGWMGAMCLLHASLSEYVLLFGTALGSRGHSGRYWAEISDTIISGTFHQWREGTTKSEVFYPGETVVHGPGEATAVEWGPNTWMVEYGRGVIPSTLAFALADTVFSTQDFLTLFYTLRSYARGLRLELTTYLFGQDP

SMILES: NCCc1c[nH]c2ccccc12 [tryptamine]
- protection against sigma-1 receptor [125I]-IACoc photolabeling (in words) (sigma-1 receptor [1]): protected minimally
- protection of [125I]IAF sigma-2 receptor photolabeling (sigma-2 receptor [2]; 10 μM): 47%
- protection of [125I]IAF sigma-2 receptor photolabeling (sigma-2 receptor [2]; 50 μM): 78%
- protection of [125I]IAF sigma-2 receptor photolabeling (sigma-2 receptor [2]; 100 μM): 79%
- Kd (sigma-1 receptor [3]): 431 µM
- Kd (sigma-2 receptor [4]): 4.91 µM

SMILES: CNCCc1c[nH]c2ccccc12 [N-methyltryptamine]
- protection against sigma-1 receptor [125I]-IACoc photolabeling (in words) (sigma-1 receptor [1]): protected minimally

SMILES: CN(C)CCc1c[nH]c2ccccc12 [DMT, N,N-dimethyltryptamine]
- protection of [125I]-IACoc photolabeling of the 26-kD sigma-1 receptor (sigma-1 receptor [1]; 50 μM): 61%
- protection of [125I]-IACoc photolabeling of the 26-kD sigma-1 receptor (sigma-1 receptor [1]; 100 μM): ~100%
- protection of [125I]IAF photolabeling of the sigma-1 receptor (sigma-1 receptor [5]; 10 μM): 31%
- protection of [125I]IAF photolabeling of the sigma-1 receptor (sigma-1 receptor [5]; 50 μM): 43%
- protection of [125I]IAF photolabeling of the sigma-1 receptor (sigma-1 receptor [5]; 100 μM): 69%
- reduction of INa (KO myocytes): 7 ± 2%
- distance traveled in open-field assay (hypermobility) (WT mice; 2 mg/kg ip, 2 hours after pargyline (75 mg/kg, ip), n = 12): 7025 ± 524.1 cm
- inhibition at 100 µM [6]: 29 ± 3%
- inhibition of INa [7]: 22 ± 4%
- inhibition of INa [8]: 62 ± 3%

SMILES: CC1CN(CCCc2ccc(N=[N+]=[N-])c(I)c2)CC(C)O1 (stereo not shown) [[^125I]IAF, 1-N-(2′,6′-dimethyl-morpholino)-3-(4-azido-3-[^125I]iodo-phenyl) propane]
- Kd (sigma-1 receptor [9]): 0.194 µM
- Kd (sigma-2 receptor [10]): 2.78 µM

SMILES: O=C(CCCN1CCC(O)(c2ccc(Cl)cc2)CC1)c1ccc(F)cc1 [haloperidol, reference compound]
- protection of sigma-2 receptor photolabeling (in words) (sigma-2 receptor [2]; 10 μM, [125I]IAF): protected

SMILES: COC(=O)C1C(OC(=O)c2ccc(N=[N+]=[N-])c(I)c2)CC2CCC1N2C (stereo not shown) [[^125I]-IACoc, 3-[^125I]iodo-4-azidococaine]
- Kd (sigma-1 receptor [9]): 0.000126 µM

SMILES: NCCc1ccc(O)cc1 [tyramine]
- Kd (sigma-1 receptor [3]): > 30000 µM

SMILES: CC(C)=CCN1CC[C@]2(C)c3cc(O)ccc3C[C@H]1[C@H]2C [(+)-pentazocine, reference compound]
- protection of sigma-1 receptor photolabeling (in words) (sigma-1 receptor [5]; 10 μM, [125I]-IACoc or [125I]IAF): protected

SMILES: NCCc1ccccc1 [phenethylamine]
- Kd (sigma-1 receptor [3]): 97.4 µM
- Kd (sigma-2 receptor [4]): 7.31 µM

SMILES: CNCCc1ccc(O)cc1 [N-methyltyramine]
- Kd (sigma-2 receptor [4]; read-out: sigma-2 receptor Kd): 6.61 µM

SMILES: CN[C@@H](C)Cc1ccccc1 [methamphetamine, reference compound]
- hypermobility in open-field assay (in words) (sigma-1 receptor KO mice): induced hypermobility
- hypermobility in open-field assay (in words) (WT mice; 3 mg/kg, ip, n = 6): induced hypermobility

— article PMC2947205 (Science (New York, N.Y.), 2009)
